According to ChEMBL document CHEMBL1126114, “A novel orally active inhibitor of IL-1 generation: synthesis and structure-activity relationships of 3-(4-hydroxy-1-naphthalenyl)-2-propenoic acid derivatives” (J Med Chem, 1992):
Where “and” joins values, the source holds several entries; their conditions need not be identical. Equal values may be shown once. Values belong to the compound of their own block, whether it stands above or below them.

Legend:
Rattus norvegicus [1] = test: The compound was tested for Granuloma generation on CMC-LPS air-pouch model at 25 mg/Kg by oral administration; assay type: functional
Outline: (§1)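 Rat CMC-LPS air pouch (air, 2% CMC-Na, then LPS 5 ng). Oral dosing in 0.5% methyl cellulose 2 h before LPS. Granuloma wet weight determined 5 days after LPS; % inhibition versus control, with an LPS-free group included.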

Rattus norvegicus [2] = test: Activity against arthritis on adjuvant-untreated paw in rats at 50 mg/Kg by oral administration; assay type: functional
Outline: (§2)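 Adjuvant arthritis in rats; drug given orally once daily from the first day of adjuvant treatment. Swelling of the adjuvant-untreated paw measured by plethysmometer on day 15 after adjuvant; % inhibition versus control. Mean ± SEM of 6–10 animals; significance versus control.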

Rattus norvegicus [3] = test: Activity against arthritis on adjuvant-untreated paw in rats at 100 mg/Kg by oral administration; assay type: functional; outline: as §2
Rattus norvegicus [4] = test: The compound was tested for IL-1 generation on CMC-LPS air-pouch model at 25 mg/Kg by oral administration; assay type: functional, organism-based
Outline: (§3)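 Rats got 10 mL subcutaneous dorsal air, then 6 mL sterile 2% (w/v) CMC-Na in saline into the pouch 24 h later, then 5 ng LPS in 0.5 mL saline 24 h after that. Compound given orally as a suspension in 0.5% methyl cellulose 2 h before LPS. Exudate collected 4 h after LPS. Extra- plus intracellular IL-1 measured by LAF assay against a human recombinant IL-1α curve. Percent inhibition versus control; five rats per group.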

Rattus norvegicus [5] = test: Inhibitory activity against IL-1 on CMC-LPS air-pouch model at 100 mg/Kg by oral administration; assay type: functional
Outline: (§4)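 Rat CMC-LPS air pouch: air s.c., 2% CMC-Na 24 h later, LPS 5 ng 24 h after that. Compound given orally in 0.5% methyl cellulose 2 h before LPS. Exudate collected at 4 h; IL-1 (extra- plus intracellular) read by LAF assay against a recombinant human IL-1α curve.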

Rattus norvegicus [6] = test: Inhibitory activity against IL-1 on CMC-LPS air-pouch model at 25 mg/Kg by oral administration; assay type: functional; outline: as §4
Rattus norvegicus [7] = test: The compound was tested for IL-1 generation on CMC-LPS air-pouch model at 12.5 mg/Kg by oral administration; assay type: functional, organism-based; outline: as §3
Rattus norvegicus [8] = test: % inhibition against arthritis on adjuvant-untreated paw in rats at 50 mg/Kg by oral administration; assay type: functional; outline: as §2
Rattus norvegicus [9] = test: Compound was evaluated in vivo for the percent inhibition of IL-1 generation in rat CMC-LPS air pouch model at 50 mg/Kg concentration (oral administration); assay type: functional; outline: as §4
Rattus norvegicus [10] = test: % inhibition against arthritis on adjuvant-untreated paw in rats at 25 mg/Kg by oral administration; assay type: functional; outline: as §2
Rattus norvegicus [11] = test: Inhibitory activity against IL-1 on CMC-LPS air-pouch model at 50 mg/Kg by oral administration; assay type: functional; outline: as §4
Rattus norvegicus [12] = test: Inhibitory activity against PGE-2 on CMC-LPS air-pouch model at 12.5 mg/Kg by oral administration; assay type: functional
Outline: (§5)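 Rat CMC-LPS air pouch (air, 2% CMC-Na, then LPS 5 ng). Oral dosing in 0.5% methyl cellulose 2 h before LPS. PGE2 in the exudate supernatant collected 4 h after LPS, measured by radioimmunoassay.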

Rattus norvegicus [13] = test: Inhibitory activity against PGE-2 on CMC-LPS air-pouch model at 50 mg/Kg by oral administration; assay type: functional; outline: as §5
Rattus norvegicus [14] = test: Inhibitory activity against Granuloma on CMC-LPS air-pouch model at 25 mg/Kg by oral administration; assay type: functional; outline: as §1
Rattus norvegicus [15] = test: Activity against arthritis on adjuvant-untreated paw in rats at 25 mg/Kg by oral administration; assay type: functional; outline: as §2
Rattus norvegicus [16] = test: The compound was tested for Granuloma generation on CMC-LPS air-pouch model at 100 mg/Kg by oral administration; assay type: functional; outline: as §1
Rattus norvegicus [17] = test: Inhibitory activity against PGE-2 on CMC-LPS air-pouch model at 25 mg/Kg by oral administration; assay type: functional; outline: as §5
Rattus norvegicus [18] = test: % inhibition against arthritis on adjuvant-untreated paw in rats at 100 mg/Kg by oral administration; assay type: functional; outline: as §2
Rattus norvegicus [19] = test: The compound was tested for PGE-2 generation on CMC-LPS air-pouch model at 12.5 mg/Kg by oral administration; assay type: functional, organism-based
Outline: (§6)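 Rat dorsal air pouch: CMC-Na (2% w/v, 6 mL) injected 24 h after the air, LPS (5 ng) 24 h after that. Oral dosing as a suspension in 0.5% methyl cellulose 2 h before LPS. Exudate sampled 4 h post-LPS; PGE2 in the exudate supernatant measured by radioimmunoassay. Percent inhibition versus control; five animals per group.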

Rattus norvegicus [20] = test: Inhibitory activity against IL-1 on CMC-LPS air-pouch model at 200 mg/Kg by oral administration; assay type: functional; outline: as §4
Rattus norvegicus [21] = test: The compound was tested for PGE-2 generation on CMC-LPS air-pouch model at 50 mg/Kg by oral administration; assay type: functional, organism-based; outline: as §6
Rattus norvegicus [22] = test: Inhibitory activity against Granuloma on CMC-LPS air-pouch model at 12.5 mg/Kg by oral administration; assay type: functional; outline: as §1
Rattus norvegicus [23] = test: Inhibitory activity against IL-1 on CMC-LPS air-pouch model at 12.5 mg/Kg by oral administration; assay type: functional; outline: as §4
Rattus norvegicus [24] = test: Inhibitory activity against Granuloma on CMC-LPS air-pouch model at 100 mg/Kg by oral administration; assay type: functional; outline: as §1
Rattus norvegicus [25] = test: Inhibitory activity against PGE-2 on CMC-LPS air-pouch model at 200 mg/Kg by oral administration; assay type: functional; outline: as §5
Rattus norvegicus [26] = test: Inhibitory activity against Granuloma on CMC-LPS air-pouch model at 200 mg/Kg by oral administration; assay type: functional; outline: as §1
Rattus norvegicus [27] = test: Inhibitory activity against PGE-2 on CMC-LPS air-pouch model at 100 mg/Kg by oral administration; assay type: functional; outline: as §5
Rattus norvegicus [28] = test: Activity against arthritis on adjuvant-untreated paw in rats at 12.5 mg/Kg by oral administration; assay type: functional; outline: as §2
Rattus norvegicus [29] = test: % inhibition against arthritis on adjuvant-untreated paw in rats at 12.5 mg/Kg by oral administration; assay type: functional; outline: as §2
Rattus norvegicus [30] = test: The compound was tested for Granuloma generation on CMC-LPS air-pouch model at 50 mg/Kg by oral administration; assay type: functional; outline: as §1
Rattus norvegicus [31] = test: Inhibitory activity against Granuloma on CMC-LPS air-pouch model at 50 mg/Kg by oral administration; assay type: functional; outline: as §1
Rattus norvegicus [32] = test: The compound was tested for PGE-2 generation on CMC-LPS air-pouch model at 100 mg/Kg by oral administration; assay type: functional, organism-based; outline: as §6
Rattus norvegicus [33] = test: The compound was tested for PGE-2 generation on CMC-LPS air-pouch model at 25 mg/Kg by oral administration; assay type: functional, organism-based; outline: as §6
Rattus norvegicus [34] = test: The compound was tested for Granuloma generation on CMC-LPS air-pouch model at 12.5 mg/Kg by oral administration; assay type: functional; outline: as §1
Rattus norvegicus [35] = test: In vivo percent inhibition of IL-1 generation in rat CMC-LPS air pouch model at 100 uM concentration (local administration); assay type: functional
Outline: (§7)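 Rat air pouch: 10 mL air s.c. into the dorsum, 2% CMC-Na in saline 24 h later, then LPS 5 ng 24 h after CMC. Compound given locally in 5% EtOH-RPMI with 30% autologous serum, 100 μM final in exudate, at 30 min before and just before LPS. Exudate IL-1 (extra- plus intracellular) read by LAF at 4 h. n=5; % inhibition ± SEM.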

Rattus norvegicus [36] = test: The compound was tested for PGE-2 generation on CMC-LPS air-pouch model at 200 mg/Kg by oral administration; assay type: functional, organism-based; outline: as §6
Rattus norvegicus [37] = test: The compound was tested for Granuloma generation on CMC-LPS air-pouch model at 200 mg/Kg by oral administration; assay type: functional; outline: as §1
Rattus norvegicus [38] = organism: Rattus norvegicus; test: In vitro inhibitory activity against IL-1 generation by using rat exudated macrophages; assay type: functional
Outline: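 Fisher rat peritoneal exudate cells collected 4 days after i.p. 2.5% glycogen. Cells adhered 1.5 h at 37 °C in 1% normal rat serum. Adherent macrophages stimulated with LPS 1 ng/mL for 4 h ± compound. Intracellular IL-1 read by LAF assay against a recombinant human IL-1α curve. IC50 by least squares; mean of duplicates.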

Rattus norvegicus [39] = test: Compound was evaluated in vivo for the percent inhibition of IL-1 generation in rat CMC-LPS air pouch model at 100 uM concentration; assay type: functional; outline: as §7
Homo sapiens = organism: Homo sapiens; test: In vitro inhibitory activity against IL-1 generation by using human monocyte; assay type: functional
Outline: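 Healthy-donor peripheral mononuclear cells, adhered 1.5 h in RPMI 1640 with 10% heat-inactivated autologous serum. Adherent monocytes then stimulated with LPS 1 μg/mL for 16–18 h in 1% autologous serum with 0.1% ethanol, ± drug. Extra- plus intracellular IL-1 read by LAF assay against a recombinant human IL-1β curve. IC50 by least squares; mean of ≥2 experiments.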

Structure (SMILES): CCc1cccc2c(/C=C(/C)C(=O)O)cc(OC)c(O)c12
Wet weight (Rattus norvegicus [1]): 1.61 g
Swelling (Rattus norvegicus [2]): 33.8%
Swelling (Rattus norvegicus [3]): 26.8%
Concentration (Rattus norvegicus [4]): 1030 U/mL
inhibition in vivo at 100 mg/kg (Rattus norvegicus [5]): 84%
inhibition in vivo at 25 mg/kg (Rattus norvegicus [6]): 40%
Concentration (Rattus norvegicus [7]): 1290 U/mL
inhibition in vivo at 50 mg/kg (Rattus norvegicus [8]): 38.8%
inhibition in vivo at 50 mg/kg (Rattus norvegicus [9]): 65%
inhibition in vivo at 25 mg/kg (Rattus norvegicus [10]): 34.1%
inhibition in vivo at 50 mg/kg (Rattus norvegicus [11]): 65%
inhibition in vivo at 12.5 mg/kg (Rattus norvegicus [12]): 35%
inhibition in vivo at 50 mg/kg (Rattus norvegicus [13]): 68%
inhibition in vivo at 25 mg/kg (Rattus norvegicus [14]): 37%
Swelling (Rattus norvegicus [15]): 36.4%
Wet weight (Rattus norvegicus [16]): 1.25 g
inhibition in vivo at 25 mg/kg (Rattus norvegicus [17]): 43%
inhibition in vivo at 100 mg/kg (Rattus norvegicus [18]): 51.4%
Concentration (Rattus norvegicus [19]): 5.9 ng/mL
inhibition in vivo at 200 mg/kg (Rattus norvegicus [20]): 91%
Concentration (Rattus norvegicus [21]): 2.9 ng/mL
inhibition in vivo at 12.5 mg/kg (Rattus norvegicus [22]): < 25%
inhibition in vivo at 12.5 mg/kg (Rattus norvegicus [23]): < 25%
inhibition in vivo at 100 mg/kg (Rattus norvegicus [24]): 76%
inhibition in vivo at 200 mg/kg (Rattus norvegicus [25]): 90%
inhibition in vivo at 200 mg/kg (Rattus norvegicus [26]): 87%
inhibition in vivo at 100 mg/kg (Rattus norvegicus [27]): 91%
Swelling (Rattus norvegicus [28]): 44.1%
inhibition in vivo at 12.5 mg/kg (Rattus norvegicus [29]): 20.1%
Wet weight (Rattus norvegicus [30]): 1.49 g
inhibition in vivo at 50 mg/kg (Rattus norvegicus [31]): 49%
Concentration (Rattus norvegicus [32]): 0.8 ng/mL
Concentration (Rattus norvegicus [33]): 5.2 ng/mL
Wet weight (Rattus norvegicus [34]): 1.93 g
Inhibition (Rattus norvegicus [35]): 94% and 91%
Concentration (Rattus norvegicus [36]): 0.9 ng/mL
Wet weight (Rattus norvegicus [37]): 1.16 g

IC50 (Rattus norvegicus [38]): 6 µM
IC50 (Homo sapiens): 5.4 µM
Structure (SMILES): CCc1cccc2c(/C=C/C(=O)O)cc(Cl)c(O)c12
Inhibition (Rattus norvegicus [39]): <25%
